# High-throughput results (PubChem BioAssay)
# b-catenin transl: beta-catenin nuclear translocation modulation; HeLa beta-catenin nuclear translocation, immunofluorescence imaging; nuclear translocation activity, % at 5 µM; 190,000 compounds, 0.3% hits;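 active = nuclear translocation activity above 50% at 5 µM, with a well cell count of 50 or more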;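 note: per-cell ratio of nuclear to cytoplasmic median beta-catenin stain intensity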
#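 Signal – beta-catenin immunofluorescence imaging with DAPI · Test system – human HeLa cell line · Dosing – 5 µM primary single dose, 0.1% DMSO, 0.02–20 µM confirmation series · Measure – % activation, nuclear-to-cytoplasmic median beta-catenin signal ratio per cell · Incubation – 24 h compound exposure at 37°C, 5% CO2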
# ROMK primary: modulates human ROMK potassium channel activity | P48048 | Tet-inducible ROMK, thallium flux fluorescence; actives lie on both sides | B-score at 10 µM | 130,000 compounds, 2% hits;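 active = signal ratio slope over the read window, or its plate-corrected B-score, at least 3 SD from the plate mean, either direction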;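 note: B-score of the F/F0 ratio slope over 7 to 12 s after thallium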
# Target sequence (P48048 whole entry, looked up): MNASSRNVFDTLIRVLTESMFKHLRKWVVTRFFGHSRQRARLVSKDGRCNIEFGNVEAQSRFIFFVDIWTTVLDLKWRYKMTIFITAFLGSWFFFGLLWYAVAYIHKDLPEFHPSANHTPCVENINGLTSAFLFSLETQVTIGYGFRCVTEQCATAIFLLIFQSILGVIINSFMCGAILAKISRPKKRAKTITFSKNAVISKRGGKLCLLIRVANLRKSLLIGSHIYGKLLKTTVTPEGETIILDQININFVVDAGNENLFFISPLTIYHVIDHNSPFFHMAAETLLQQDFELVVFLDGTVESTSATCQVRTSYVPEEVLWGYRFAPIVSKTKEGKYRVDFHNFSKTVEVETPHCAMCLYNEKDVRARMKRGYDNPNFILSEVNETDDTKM
# MT stabilizer: microtubule stabilizers in HeLa cells; HeLa tubulin immunostaining HCS, 24 h; share of cells brighter than vehicle mean+2SD; % tubulin-high responders, % at 10 µM; 200,000 compounds, 0.83% hits; AID 2205;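 active = plate Z-score above 3 for both tubulin-high and condensed-nucleus cell shares, with cell loss under 80%, at 10 µM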;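 note: anti alpha tubulin signal scored within the nucleus-defined area of each cell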
# ROMK retest: confirmation of human ROMK potassium channel modulators; normalized thallium flux (F/F0 slope) at 10 µM; 3,000 compounds, 54% hits; shares compounds with ROMK primary; ROMK thallium flux, fluorescence ratio; hits give low values;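 active = Flux at 10 µM at least 3 SD below or above vehicle control mean in one or both replicates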
# Numbers stand for hits; . = inactive; ? = inconclusive; / = no result shown. Most compounds without a hit are left out; they make up all but 1.9% or so of the library.
SMILES,b-catenin transl,ROMK primary,MT stabilizer,ROMK retest
CC1CCCN(C(=S)Nc2ccc3nc4n(c(=O)c3c2)CCCCC4)C1 (centres undefined),.,.,.,/
CC(=O)Nc1ccc(S(=O)(=O)Nc2nnc(CC(C)(C)C)s2)cc1,.,.,.,/
COc1ccc(C(=O)Cn2nnc(-c3ccccc3NC(=O)C3CCCCC3)n2)cc1,.,.,.,/
O=C(NC(=S)N1CCN(Cc2ccccc2)CC1)c1ccco1,.,.,.,/
Cc1ccc2[nH]c(=O)c3cc(C(=O)NCCN4CCN(C)CC4)sc3c2c1,.,/,.,/
Cc1ccc(C(=O)N2CCN(S(=O)(=O)c3ccccc3)CC2)cc1,.,2.75,.,?
COCCNC(=O)CSC1=N/C(=C/c2ccc(Cl)c(Cl)c2)C(=O)N1c1ccccc1F,.,/,.,.
COc1ccc(CCC(C)Nc2ccccc2F)cc1 (centres undefined),.,.,.,/
O=c1c(/C=N/Nc2ccccc2)c(Sc2nnnn2-c2ccccc2)nc2ccccn12,.,-3.68,.,0.0401
CCOC(=O)c1c(CSc2ccc(C)cc2)n(C)c2cc(Br)c(O)c(CN(C)C)c12,.,/,.,0.051
Cc1ccccc1N1C(=S)NC2c3ccccc3OC1(C)C2C(=O)N(C)C (centres undefined),.,-6.84,.,0.0553
CC1(C)CC(=O)C2=C(C1)Oc1nc3ccccc3cc1C2C(C#N)C#N (centres undefined),.,-3.55,.,0.0583
CCOC(=O)C1CCN(C(c2cc3c(C)ccc(C)c3[nH]c2=O)c2nnnn2C2CCCCC2)CC1 (centres undefined),.,.,.,/
CC(=O)Nc1ccc(OCCC[n+]2ccccc2)cc1,.,/,.,/
O=C(Nc1ccc(N2C(=O)CCC2=O)cc1Cl)c1cccs1,.,.,.,/
C=CCNC(=O)/C(C#N)=C/c1ccc(OS(=O)(=O)c2ccc(C)cc2)c(OC)c1,/,-4.56,.,0.0418
Cc1noc(NS(=O)(=O)c2ccc(N/C=C\C(=O)c3ccc(F)cc3)cc2)c1C,.,3.9,.,.
CN1CCN(C=Nc2nc3ccccc3nc2N2CCCC2)CC1,.,.,.,/
CC(C)n1c(=S)[nH]c2cc(Cl)ccc21,.,.,/,/
COc1ccccc1/C=C/C=C1N=C(/C=C/c2ccc(Cl)cc2)OC/1=O,.,-2.63,.,0.0626
COc1ccc(CS(=O)(=O)/C(Cl)=C(/Cl)C(=O)Nc2ccc(OC)nc2)cc1,/,-2.76,.,?
N#Cc1cc(C(=O)c2ccccc2O)cn(-c2nccs2)c1=O,.,-8.4,.,0.025
Cc1nc2ccc(NC(=O)c3cccc(S(=O)(=O)N(C)c4ccccc4)c3)cc2s1,.,.,.,/
Cn1c(NCc2ccco2)nc2c1c(=O)n(Cc1ccc(Cl)c(Cl)c1)c(=O)n2C,.,.,.,/
N#CC(C#N)=C1C=CC=CN1/C(=C\c1ccccc1)C(=O)c1cccs1,.,/,.,0.057
SMILES,b-catenin transl,ROMK primary,MT stabilizer,ROMK retest
COC(=O)c1ccc2nc(C)c(C)nc2c1,.,/,.,/
CN(c1ccccc1)S(=O)(=O)c1cccc(NC(=O)c2ccc3ncsc3c2)c1,.,/,/,0.0673
Cc1ccc(CNC(=O)CSCc2ccc(F)cc2)cc1,.,.,.,/
CCn1cc(S(=O)(=O)N2CCN(Cc3cccc(Cl)c3)CC2)cn1,.,.,.,/
CCO[C@H]1OC(C(=O)N2CCN(Cc3ccc4c(c3)OCO4)CC2)=C[C@@H](C2CC2)[C@@H]1CCCO,.,/,.,/
Cc1ccc(C(=O)N/C(=C\c2ccc(-c3cc(Cl)ccc3Cl)o2)C(=O)NCc2cccnc2)cc1,.,.,.,/
Cc1ccc(Nc2nnc(SCC(=O)NCCN3C(=O)CSC3=O)s2)cc1,.,/,.,/
N#Cc1cc(C(=O)c2cc(F)ccc2O)cn(-c2nccs2)c1=O,.,-5,.,0.03
Cc1c([N+](=O)[O-])c([N+](=O)[O-])nn1CC(=O)N1CCOCC1,.,.,.,/
Cc1cc(Cl)c(S(=O)(=O)N2CCN(c3ccc(F)cc3)CC2)cc1OCC(N)=O,.,/,.,/
CC12CCC(C(=O)Nc3cc(Cl)ccc3Cl)(C(Br)C1=O)C2(C)C (centres undefined),.,.,.,/
CC1(C)CCc2cc(-c3ccnc(=S)[nH]3)ccc2O1,.,/,/,.
CCOC(=O)c1[nH]c(C)c(C(=O)NCc2ccc(C)cc2)c1C,/,/,.,/
CCN(CC)S(=O)(=O)c1ccc(OCCNS(C)(=O)=O)cc1,.,.,.,/
C=CCn1c(CCNC(=O)c2ccc(Cl)c(Cl)c2)nnc1SCCOc1ccc(OC)cc1,.,/,.,/
CCOC(=O)c1cccc(NC(=O)c2ccc(N(C)C)cc2)c1,/,.,.,/
COc1cccc(-c2nc(C=O)cs2)c1,.,4.39,.,0.103
Cc1ccc(Cn2c(=O)n(CCC(=O)NCc3ccc4c(c3)OCO4)c(=O)c3ccccc32)cc1,.,/,.,/
CCC(=O)Oc1ccc2c(c1)O/C(=C\c1ccco1)C2=O,.,-7.4,/,0.051
c1ccc2nc3c(cc2c1)CCCCCC3,.,.,.,/
